In PubChem BioAssay:
Values without a mark were called inactive.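 The calls were made as follows, unless noted: active = viability loss from added drug above about 55%, and viability with drug at most 40%, in both replicates (limit read from the data, passing the limit was not always enough); inconclusive = both conditions met in only one replicate; inactive = neither replicate meets both conditions.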

experiment: HUVEC growth inhibition – cell-based, human, primary screen (AID 575;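 active = viability at or below 30% in both replicate assays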;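 also: 100% = median of untreated cell wells with 0.1% DMSO on each plate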); settings: HUVEC proliferation, CellTiter-Glo luminescence, 72 h; at 10 µM; hits give low values
Outline: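 material = primary HUVEC, no more than 12 passages | input = 1250 cells per well | controls = vehicle and MePR control wells | measured by = CTG luminescence | times = 72 h compound incubation | format = collagen-coated 384-well format | read-out = % viability vs DMSO wells | doses = single 10 µM dose, 0.1% DMSO, from 5x medium stock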

Compared with CC(C)=CC/C=C1\CCC(C(=O)O)C(C(=O)O)C1 (stereo unspecified), C=CCn1c(SCC(=O)NC2CCCCC2)nnc1-c1sc(N)nc1C is higher in viability: 91.6% for the first, 110% for the second.

Compared with COCCOC(=O)c1c(C)oc2ccc(NS(=O)(=O)c3ccc(F)cc3)cc12, Cc1ccc(C)c(N2CCN(C(=O)CCCn3c(=S)[nH]c4cc5c(cc4c3=O)OCO5)CC2)c1 is lower in viability: 93% for the first, 62.5% for the second.

Going from CCC(C)N=C1SCC(C)(/C=N/O)S1 (stereo unspecified) to CCSc1nc2ccccc2n1CC(N)=O, the viability falls from 116% to 96.5%.

experiment: H69AR cell proliferation blockers – human, duplicate replicates, primary screen (AID 580;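 active = viability at or under a set limit in both replicates, limit being median viability minus 3 SD, cut at about 48% in these data, passing the limit was not always enough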;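 also: 100% = mean luminescence of untreated wells and 0% = no signal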); settings: H69AR lung tumor cells viability, ATP luminescence, 72 h; at 10 µM; hits give low values

Going from CCn1c(=O)cc(SCC(=O)Nc2cccnc2)c2ccccc21 to CCn1c(=O)n(CC(=O)NCc2ccccc2OC)c(=O)c2ccccc21, the viability falls from 104% to 101%.

First: c1ccc2c(c1)CNc1ccccc1C2
Second: COc1ccccc1Nc1nc2ccccc2[nH]1
The viability of the first is higher: 93.1% for the first, 72.8% for the second.

Going from O=C(Nc1cccc(C(F)(F)F)c1)c1ccco1 to O=C(Nc1ccccc1C(=O)N1CCN(c2ccccc2)CC1)c1ccco1, the viability falls from 103% to 100%.

Compared with CCC(c1nnc(SCC(=O)NCC2CCCO2)n1Cc1ccccc1)N(C)C (stereo unspecified), CCSc1nc2ccccc2n1CC(N)=O is lower in viability: 89.2% for the first, 88.8% for the second.

First: COC(=O)c1cc(Br)c(=O)n(-c2ccc(OC)cc2)c1
Second: COc1ccc(OC)c(C(=O)COC(=O)c2cc(C)oc2C)c1
The viability of the first is higher: 94.5% for the first, 92.7% for the second.

Compared with COc1cccc(OCc2nc3ccccc3[nH]2)c1, Cc1cccc(-c2noc(CCC(=O)Nc3ccccc3)n2)c1 is lower in viability: 95.8% for the first, 91.2% for the second.

Compared with O=c1c2c(-c3ccccc3)csc2nc2n1CCC2, C=CCn1c(=O)/c(=C/c2ccc(O)cc2)s/c1=C(/C#N)c1nnc2n1CCCCC2 is higher in viability: 79.4% for the first, 85.5% for the second.

Going from COc1cccc(C(=O)CN2CCC(NC(=O)NC3CCCCC3)CC2)c1 to O=C(NCCCNC1CCCCC1)c1ccc(/C=N/O)nc1, the viability rises from 98.1% to 103%.

First: Cc1ccc(C(c2nnnn2CCC(C)C)N2CCN(C)CC2)cc1 (stereo unspecified)
Second: Cc1ccc(Nc2nc(N)nc(CN3CCCCCC3)n2)cc1
The viability of the first is higher: 98.8% for the first, 78.4% for the second.

Compared with COC(=O)C(C)Oc1ccc2c3c(c(=O)oc2c1)CCCCC3 (stereo unspecified), COCCOC(=O)c1c(C)oc2ccc(NS(=O)(=O)c3ccc(F)cc3)cc12 is lower in viability: 103% for the first, 90.5% for the second.

First: COc1ccccc1N1CCN(C(=O)c2ccc(S(=O)(=O)N3CCCCCC3)cc2)CC1
Second: Cc1ccc(C)c(N2CCN(C(=O)CCCn3c(=S)[nH]c4cc5c(cc4c3=O)OCO5)CC2)c1
The viability of the first is lower: 85.5% for the first, 94% for the second.

Compared with COc1ccc(CCNC(=O)CC2COc3ccccc3O2)cc1OC (stereo unspecified), COc1ccc(CNC(=O)c2cc(-c3ccc(OC)c(OC)c3)on2)cc1 is higher in viability: 85.4% for the first, 94.4% for the second.

Going from O=C(CSc1nnnn1-c1ccccc1)c1cc2ccccc2oc1=O to COCCNC(=O)C(c1ccc(C)o1)N(Cc1ccc(F)cc1)C(=O)Cn1nnc2ccccc21 (stereo unspecified), the viability rises from 74.2% to 97.8%.

Compared with c1cncc(-c2nnc(-c3ccco3)o2)c1, O=C1NC(c2ccco2)Nc2ccccc21 (stereo unspecified) is lower in viability: 105% for the first, 97.8% for the second.

Going from COc1ccc(OC)c(C2=NOC(C(=O)NCCN3CCOCC3)C2)c1 (stereo unspecified) to C=CCN1C(=O)/C(=C2\SC(N3CCOCC3)=NC2=O)c2cc(Br)ccc21, the viability falls from 90.6% to 83.1%.

Going from C/C(=N\O)C(C)/[N+]([O-])=C/c1nc(C)c(C)n1O (stereo unspecified) to CCC(C)N=C1SCC(C)(/C=N/O)S1 (stereo unspecified), the viability rises from 92.8% to 104%.

Going from C=CCOc1ccc(/C(O)=C2\C(=O)C(=O)N(CCOC)C2c2cccnc2)cc1 (stereo unspecified) to COc1ccccc1C1c2c(oc3ccc(Cl)cc3c2=O)C(=O)N1c1cc(C)on1 (stereo unspecified), the viability falls from 103% to 72.2%.

Compared with Cn1nnnc1SCSc1nnnn1C, C=CCn1c(SCC(=O)NC2CCCCC2)nnc1-c1sc(N)nc1C is lower in viability: 96.9% for the first, 95.8% for the second.

Going from CN(CC(=O)Nc1ccc2c(c1)OCCO2)S(=O)(=O)c1ccc(Br)s1 to Cc1ccc2cc(CN(CC3CCCO3)S(=O)(=O)c3ccc4c(c3)OCCO4)c(=O)[nH]c2c1C (stereo unspecified), the viability rises from 83.3% to 86.1%.

Compared with C=CCn1cnc2c(NCc3ccccc3)ncnc21, CC(C)=CC/C=C1\CCC(C(=O)O)C(C(=O)O)C1 (stereo unspecified) is higher in viability: 97.1% for the first, 104% for the second.

experiment: MRP1 drug-resistance reversers in H69AR cells – cell-based, doxorubicin co-treatment, pilot screen (AID 601); settings: H69AR cells + 2 uM doxorubicin, CellTiter-Glo, 72 h; at 10 µM; hits give high values

Going from CCn1c(=O)cc(SCC(=O)Nc2cccnc2)c2ccccc21 to CCn1c(=O)n(CC(=O)NCc2ccccc2OC)c(=O)c2ccccc21, the differential viability (reversal) falls from 14.7% to 3.65%.

Going from c1ccc2c(c1)CNc1ccccc1C2 to COc1ccccc1Nc1nc2ccccc2[nH]1, the differential viability (reversal) falls from -4.85% to -10.6%.

Compared with O=C(Nc1cccc(C(F)(F)F)c1)c1ccco1, O=C(Nc1ccccc1C(=O)N1CCN(c2ccccc2)CC1)c1ccco1 is lower in differential viability (reversal): 19.4% for the first, 5.93% for the second.

Compared with CCC(c1nnc(SCC(=O)NCC2CCCO2)n1Cc1ccccc1)N(C)C (stereo unspecified), CCSc1nc2ccccc2n1CC(N)=O is higher in differential viability (reversal): 5.86% for the first, 6.57% for the second.

Compared with COC(=O)c1cc(Br)c(=O)n(-c2ccc(OC)cc2)c1, COc1ccc(OC)c(C(=O)COC(=O)c2cc(C)oc2C)c1 is lower in differential viability (reversal): 7.62% for the first, 4.87% for the second.

Compared with COc1cccc(OCc2nc3ccccc3[nH]2)c1, Cc1cccc(-c2noc(CCC(=O)Nc3ccccc3)n2)c1 is lower in differential viability (reversal): 7.5% for the first, 6.29% for the second.

Compared with O=c1c2c(-c3ccccc3)csc2nc2n1CCC2, C=CCn1c(=O)/c(=C/c2ccc(O)cc2)s/c1=C(/C#N)c1nnc2n1CCCCC2 is higher in differential viability (reversal): -4.97% for the first, 8.51% for the second.

First: COc1cccc(C(=O)CN2CCC(NC(=O)NC3CCCCC3)CC2)c1
Second: O=C(NCCCNC1CCCCC1)c1ccc(/C=N/O)nc1
The differential viability (reversal) of the first is higher: 6.55% for the first, 4.55% for the second.

First: Cc1ccc(C(c2nnnn2CCC(C)C)N2CCN(C)CC2)cc1 (stereo unspecified)
Second: Cc1ccc(Nc2nc(N)nc(CN3CCCCCC3)n2)cc1
The differential viability (reversal) of the first is higher: 5.6% for the first, -10.4% for the second.

First: COC(=O)C(C)Oc1ccc2c3c(c(=O)oc2c1)CCCCC3 (stereo unspecified)
Second: COCCOC(=O)c1c(C)oc2ccc(NS(=O)(=O)c3ccc(F)cc3)cc12
The differential viability (reversal) of the first is higher: 10.5% for the first, -4.71% for the second.

Going from COc1ccccc1N1CCN(C(=O)c2ccc(S(=O)(=O)N3CCCCCC3)cc2)CC1 to Cc1ccc(C)c(N2CCN(C(=O)CCCn3c(=S)[nH]c4cc5c(cc4c3=O)OCO5)CC2)c1, the differential viability (reversal) rises from -2.48% to 4.74%.

Going from COc1ccc(CCNC(=O)CC2COc3ccccc3O2)cc1OC (stereo unspecified) to COc1ccc(CNC(=O)c2cc(-c3ccc(OC)c(OC)c3)on2)cc1, the differential viability (reversal) rises from 4.62% to 8.78%.

Going from O=C(CSc1nnnn1-c1ccccc1)c1cc2ccccc2oc1=O to COCCNC(=O)C(c1ccc(C)o1)N(Cc1ccc(F)cc1)C(=O)Cn1nnc2ccccc21 (stereo unspecified), the differential viability (reversal) rises from -4.18% to 3.14%.

Going from c1cncc(-c2nnc(-c3ccco3)o2)c1 to O=C1NC(c2ccco2)Nc2ccccc21 (stereo unspecified), the differential viability (reversal) falls from 16% to 7.01%.

Compared with COc1ccc(OC)c(C2=NOC(C(=O)NCCN3CCOCC3)C2)c1 (stereo unspecified), C=CCN1C(=O)/C(=C2\SC(N3CCOCC3)=NC2=O)c2cc(Br)ccc21 is lower in differential viability (reversal): 5.3% for the first, -4.46% for the second.

Going from C/C(=N\O)C(C)/[N+]([O-])=C/c1nc(C)c(C)n1O (stereo unspecified) to CCC(C)N=C1SCC(C)(/C=N/O)S1 (stereo unspecified), the differential viability (reversal) rises from -8.95% to 7.86%.

Compared with C=CCOc1ccc(/C(O)=C2\C(=O)C(=O)N(CCOC)C2c2cccnc2)cc1 (stereo unspecified), COc1ccccc1C1c2c(oc3ccc(Cl)cc3c2=O)C(=O)N1c1cc(C)on1 (stereo unspecified) is lower in differential viability (reversal): 14.8% for the first, -3.51% for the second.

Compared with Cn1nnnc1SCSc1nnnn1C, C=CCn1c(SCC(=O)NC2CCCCC2)nnc1-c1sc(N)nc1C is lower in differential viability (reversal): 7.5% for the first, 0.86% for the second.

First: CN(CC(=O)Nc1ccc2c(c1)OCCO2)S(=O)(=O)c1ccc(Br)s1
Second: Cc1ccc2cc(CN(CC3CCCO3)S(=O)(=O)c3ccc4c(c3)OCCO4)c(=O)[nH]c2c1C (stereo unspecified)
The differential viability (reversal) of the first is lower: -10.7% for the first, 3.25% for the second.

First: C=CCn1cnc2c(NCc3ccccc3)ncnc21
Second: CC(C)=CC/C=C1\CCC(C(=O)O)C(C(=O)O)C1 (stereo unspecified)
The differential viability (reversal) of the first is lower: -3.4% for the first, 20.5% for the second.
